Reference: ChEMBL document CHEMBL1122781, “[(Aminomethyl)aryloxy]acetic acid esters. A new class of high-ceiling diuretics. 1. Effects of nitrogen and aromatic nuclear substitution” (J Med Chem, 1984)

Key:
Canis familiaris [1] = test: Diuretic activity was evaluated by measuring amount of K+ during 0-6 hr in urine of normotensive saline loaded dogs at 0.3mg/kg, po; format: ADME, organism-based, Canis lupus familiaris; settings: dog, in vivo
Outline: (§1)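 Conscious female dogs, each given one oral dose per experiment. Urine and heparinized venous plasma were taken at each collection time. Urine was centrifuged and chilled, and plasma was separated within 30 min. Both were assayed for Na+, K+, Cl−, urate and glucose. Results are mean excretion in mequiv kg−1 (6 h)−1, with at least two dogs per dose.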

Rattus norvegicus = test: Diuretic activity was evaluated by measuring amount of K+ during 0-6 h in urine of normotensive saline loaded rats at 100.0 mg/kg, po; format: ADME, organism-based; design: dose 100 mg/kg, route oral; settings: in vivo
Outline: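 Male Sprague–Dawley rats (275–375 g), fed and watered ad libitum before testing but not during it, eight per group. Compound in 0.2% methylcellulose/water given orally at 2 mL/kg, immediately followed by a 0.9% saline load equal to 5% of body weight. Rats were kept in individual metabolism cages. Urine was sampled at 2, 6 and 24 h for volume, Na+, K+, Cl−, uric acid and osmolality.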

Canis familiaris [2] = test: Diuretic activity was evaluated by measuring amount of K+ during 0-6 hr in urine of normotensive saline loaded dogs at 10.0mg/kg, po; format: ADME, organism-based, Canis lupus familiaris; settings: dog, in vivo, 10 mg/kg; outline: as §1

Diuretic activity (Canis familiaris [1]): 1 m equiv kg-1 | Diuretic activity (Rattus norvegicus): 3.6 m equiv kg-1 | Diuretic activity (Canis familiaris [2]): 1.7 m equiv kg-1
SMILES: CCOC(=O)COc1ccc(C(=O)c2ccc(O)c(CN)c2)c(Cl)c1Cl.Cl
